Measurements from ChEMBL document CHEMBL4118046, “Chemistry of Renieramycins. 17. A New Generation of Renieramycins: Hydroquinone 5-O-Monoester Analogues of Renieramycin M as Potential Cytotoxic Agents against Non-Small-Cell Lung Cancer Cells” (J Nat Prod, 2017).
pIC50: −log10 of the molar value.

Tests used:
NCI-H460 = assay: Cytotoxicity against human NCI-H460 cells after 72 hrs by MTT assay; assay type: functional, cell-based; conditions: NCI-H460, 72 h
Method in brief: (§1)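 Metastatic human NSCLC lines H292 and H460, obtained from ATCC, were tested for viability by MTT assay following a previously published protocol. Cisplatin and doxorubicin served as positive controls. IC50 values are reported.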

NCI-H292 = assay: Cytotoxicity against human NCI-H292 cells after 72 hrs by MTT assay; assay type: functional, cell-based; conditions: NCI-H292, 72 h; method in brief: as §1

Compound: COC1=C(C)C(=O)C2=C(C1=O)[C@@H]1[C@@H]3CC4=C(C(=O)C(OC)=C(C)C4=O)[C@H](CO)N3[C@@H](C#N)[C@@H](C2)N1C
- pIC50 (NCI-H460): 6.79
- pIC50 (NCI-H292): 6.66

Compound: C/C=C(/C)C(=O)OC[C@H]1c2c(O)c(OC)c(C)c(OC(=O)/C=C/c3ccc(F)cc3)c2C[C@H]2[C@H]3C4=C(C[C@H]([C@H](C#N)N12)N3C)C(=O)C(C)=C(OC)C4=O
- pIC50 (NCI-H460): 7.77
- pIC50 (NCI-H292): 7.20

Compound: C/C=C(/C)C(=O)OC[C@H]1c2c(O)c(OC)c(C)c(OC=O)c2C[C@H]2[C@H]3C4=C(C[C@H]([C@H](C#N)N12)N3C)C(=O)C(C)=C(OC)C4=O
- pIC50 (NCI-H460): 8.01
- pIC50 (NCI-H292): 7.92

Compound: C/C=C(/C)C(=O)OC[C@H]1c2c(O)c(OC)c(C)c(OC(=O)/C=C/c3cccnc3)c2C[C@H]2[C@H]3C4=C(C[C@H]([C@H](C#N)N12)N3C)C(=O)C(C)=C(OC)C4=O
- pIC50 (NCI-H460): 7.28
- pIC50 (NCI-H292): 7.24

Compound: C/C=C(/C)C(=O)OC[C@H]1c2c(O)c(OC)c(C)c(O)c2C[C@H]2[C@H]3c4c(O)c(OC)c(C)c(O)c4C[C@H]([C@H](C#N)N12)N3C
- pIC50 (NCI-H460): 8.96
- pIC50 (NCI-H292): 8.77

Compound: C/C=C(/C)C(=O)OC[C@H]1c2c(O)c(OC)c(C)c(OC(=O)CCC)c2C[C@H]2[C@H]3C4=C(C[C@H]([C@H](C#N)N12)N3C)C(=O)C(C)=C(OC)C4=O
- pIC50 (NCI-H460): 8.25
- pIC50 (NCI-H292): 8.17

Compound: C/C=C(/C)C(=O)OC[C@H]1c2c(O)c(OC)c(C)c(OC(=O)c3ccc(Br)cc3)c2C[C@H]2[C@H]3C4=C(C[C@H]([C@H](C#N)N12)N3C)C(=O)C(C)=C(OC)C4=O
- pIC50 (NCI-H460): 7.85
- pIC50 (NCI-H292): 7.68

Compound: C/C=C(/C)C(=O)OC[C@H]1c2c(O)c(OC)c(C)c(OC(=O)c3ccc4ncccc4c3)c2C[C@H]2[C@H]3C4=C(C[C@H]([C@H](C#N)N12)N3C)C(=O)C(C)=C(OC)C4=O
- pIC50 (NCI-H460): 7.35
- pIC50 (NCI-H292): 7.27

Compound: C/C=C(/C)C(=O)OC[C@H]1c2c(O)c(OC)c(C)c(OC(=O)CNC(=O)OC(C)(C)C)c2C[C@H]2[C@H]3C4=C(C[C@H]([C@H](C#N)N12)N3C)C(=O)C(C)=C(OC)C4=O
- pIC50 (NCI-H460): 8.22
- pIC50 (NCI-H292): 8.00

Compound: C/C=C(/C)C(=O)OC[C@H]1c2c(O)c(OC)c(C)c(OC(=O)/C=C/c3ccccc3)c2C[C@H]2[C@H]3C4=C(C[C@H]([C@H](C#N)N12)N3C)C(=O)C(C)=C(OC)C4=O
- pIC50 (NCI-H460): 7.96
- pIC50 (NCI-H292): 7.92

Compound: C/C=C(/C)C(=O)OC[C@H]1c2c(O)c(OC)c(C)c(OC(=O)c3cccnc3)c2C[C@H]2[C@H]3C4=C(C[C@H]([C@H](C#N)N12)N3C)C(=O)C(C)=C(OC)C4=O
- pIC50 (NCI-H460): 7.70
- pIC50 (NCI-H292): 7.23

Compound: C/C=C(/C)C(=O)OC[C@H]1c2c(c(O)c(C)c3c2OCO3)C[C@H]2[C@H]3C4=C(C[C@H]([C@H](C#N)N12)N3C)C(=O)C(C)=C(OC)C4=O
- pIC50 (NCI-H460): 7.44
- pIC50 (NCI-H292): 7.21

Compound: C/C=C(/C)C(=O)OC[C@H]1c2c(c(OC(C)=O)c(C)c(OC)c2OC(C)=O)C[C@H]2[C@H]3C4=C(C[C@H]([C@H](C#N)N12)N3C)C(=O)C(C)=C(OC)C4=O
- pIC50 (NCI-H460): 7.60
- pIC50 (NCI-H292): 7.55

Compound: C/C=C(/C)C(=O)OC[C@H]1c2c(O)c(OC)c(C)c(OC(=O)[C@H](C)NC(=O)OC(C)(C)C)c2C[C@H]2[C@H]3C4=C(C[C@H]([C@H](C#N)N12)N3C)C(=O)C(C)=C(OC)C4=O
- pIC50 (NCI-H460): 7.80
- pIC50 (NCI-H292): 7.62

Compound: C/C=C(/C)C(=O)OC[C@H]1c2c(O)c(OC)c(C)c(OC(=O)CCCC)c2C[C@H]2[C@H]3C4=C(C[C@H]([C@H](C#N)N12)N3C)C(=O)C(C)=C(OC)C4=O
- pIC50 (NCI-H460): 7.59
- pIC50 (NCI-H292): 7.44

Compound: C/C=C(/C)C(=O)OC[C@H]1c2c(O)c(OC)c(C)c(OC(=O)c3cnc4ccccc4c3)c2C[C@H]2[C@H]3C4=C(C[C@H]([C@H](C#N)N12)N3C)C(=O)C(C)=C(OC)C4=O
- pIC50 (NCI-H460): 7.66
- pIC50 (NCI-H292): 6.95

Compound: C/C=C(/C)C(=O)OC[C@H]1c2c(O)c(OC)c(C)c(OC(=O)OC)c2C[C@H]2[C@H]3C4=C(C[C@H]([C@H](C#N)N12)N3C)C(=O)C(C)=C(OC)C4=O
- pIC50 (NCI-H460): 7.85
- pIC50 (NCI-H292): 7.96

Compound: C/C=C(/C)C(=O)OC[C@H]1c2c(O)c(OC)c(C)c(OC(=O)c3ccc(-c4ccccc4)cc3)c2C[C@H]2[C@H]3C4=C(C[C@H]([C@H](C#N)N12)N3C)C(=O)C(C)=C(OC)C4=O
- pIC50 (NCI-H460): 7.27
- pIC50 (NCI-H292): 7.15

Compound: COc1cc2c(cc1O)CCN[C@]21CS[C@@H]2c3c(OC(C)=O)c(C)c4c(c3[C@H](COC1=O)N1[C@@H]2[C@H]2c3c(cc(C)c(OC)c3O)C[C@H]([C@@H]1C#N)N2C)OCO4
- pIC50 (NCI-H460): 8.92
- pIC50 (NCI-H292): 8.80

Compound: C/C=C(/C)C(=O)OC[C@H]1c2c(O)c(OC)c(C)c(OC(=O)c3ccncc3)c2C[C@H]2[C@H]3C4=C(C[C@H]([C@H](C#N)N12)N3C)C(=O)C(C)=C(OC)C4=O
- pIC50 (NCI-H460): 7.96
- pIC50 (NCI-H292): 7.70

Compound: C/C=C(/C)C(=O)OC[C@H]1c2c(O)c(OC)c(C)c(OC(=O)CC)c2C[C@H]2[C@H]3C4=C(C[C@H]([C@H](C#N)N12)N3C)C(=O)C(C)=C(OC)C4=O
- pIC50 (NCI-H460): 8.29
- pIC50 (NCI-H292): 8.64

Compound: C/C=C(/C)C(=O)OC[C@H]1c2c(O)c(OC)c(C)c(OC(C)=O)c2C[C@H]2[C@H]3C4=C(C[C@H]([C@H](C#N)N12)N3C)C(=O)C(C)=C(OC)C4=O
- pIC50 (NCI-H460): 8.44
- pIC50 (NCI-H292): 8.52

Compound: C/C=C(/C)C(=O)OC[C@H]1c2c(O)c(OC)c(C)c(OC(=O)CCCCC)c2C[C@H]2[C@H]3C4=C(C[C@H]([C@H](C#N)N12)N3C)C(=O)C(C)=C(OC)C4=O
- pIC50 (NCI-H460): 7.82
- pIC50 (NCI-H292): 7.80

Compound: C/C=C(/C)C(=O)OC[C@H]1c2c(O)c(OC)c(C)c(OC(=O)c3ccccn3)c2C[C@H]2[C@H]3C4=C(C[C@H]([C@H](C#N)N12)N3C)C(=O)C(C)=C(OC)C4=O
- pIC50 (NCI-H460): 7.59
- pIC50 (NCI-H292): 6.99

Compound: COc1cccc2c1C(=O)c1c(O)c3c(c(O)c1C2=O)C[C@@](O)(C(=O)CO)C[C@@H]3O[C@H]1C[C@H](N)[C@H](O)[C@H](C)O1 [DOXORUBICIN]
- pIC50 (NCI-H460): 7.47
- pIC50 (NCI-H292): 6.45

Compound: C/C=C(/C)C(=O)OC[C@H]1C2=C(C[C@H]3[C@H]4C5=C(C[C@@H]([C@H](C#N)N13)N4C)C(=O)C(C)=C(OC)C5=O)C(=O)C(C)=C(OC)C2=O [RENIERAMYCIN M]
- pIC50 (NCI-H460): 8.19
- pIC50 (NCI-H292): 7.62
